From ChEMBL document CHEMBL1143373, “Novel 6-methanesulfonamide-3,4-methylenedioxyphenyl-N-acylhydrazones: orally effective anti-inflammatory drug candidates” (Bioorg Med Chem, 2009) come the findings set out here.

Activity calls are given as the source filed them.

Experiment [1] concerns Rattus norvegicus. Put plainly: Antiinflammatory activity in Wistar rat assessed as inhibition of carrageenan-induced paw edema volume at 300 umol/kg, po administered 1 hrs prior to carrageenan challenge measured after 3 hrs. The experiment is classed as functional. Also on record: scale not given: the % may be the effect or the level left. Put shortly: (§1)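 Fasted Wistar rats of both sexes (150–200 g), given compound orally as a suspension in 5% arabic gum in saline. One hour later, 1% carrageenan (1 mg/paw) injected subplantar into one hind paw, saline into the other. Volumes measured by glass plethysmometer at 3 h. Edema taken as the carrageenan-minus-saline paw difference, expressed as % inhibition vs vehicle. n = 8–10.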
On the technique in general: The carrageenan paw model is a standard test of acute inflammation.

The subject of experiment [2] is Mus musculus. Put plainly: Antinociceptive activity against formalin-induced pain in mouse assessed as inhibition of paw licking response during inflammatory phase at 300 umol/kg, po measured 15 to 30 mins after formalin injection. In kind it is functional. On the set-up: scale not given: the % may be the effect or the level left. Put shortly: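 Mice received 20 µL of 2.5% formalin subplantar in the hind paw. The inflammatory (second) phase was recorded 15–30 min after injection.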

Experiment [3] relates to Rattus norvegicus. Nature of the experiment: Antiinflammatory activity in po dosed Wistar rat assessed as inhibition of carrageenan-induced paw edema volume administered 1 hrs prior to carrageenan challenge measured after 3 hrs. The experiment is classed as functional. Put shortly:
as §1

The subject of experiment [4] is Rattus norvegicus. Put plainly: Antiinflammatory activity against arachidonic acid-induced ear edema in Wistar rat. The experiment is classed as functional, organism-based.
Experiment [5] concerns Rattus norvegicus. Nature of the experiment: Antihyperalgesic activity in Wistar rat assessed as inhibition of carrageenan-induced thermal hyperalgesia at 300 umol/kg, po by hotplate test. The experiment is classed as functional, organism-based. Put shortly:
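Fasted Wistar rats of both sexes (150–200 g), dosed orally with 300 µmol/kg as a suspension in 5% arabic gum in saline (vehicle controls). Carrageenan 1% (1 mg/paw) injected subplantar 1 h later. Hot plate held at 51 °C, cut-off 20 s. Left hind paw withdrawal latency read at 0, 30, 60, 120, 180 and 240 min post-challenge. Hyperalgesia taken as the latency drop from time 0. n = 8 per group.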

In experiment [6] the test system is Mus musculus. Nature of the experiment: Antinociceptive activity in mouse assessed as inhibition of acetic acid-induced constrictions at 300 umol/kg, po. Also on record: scale not given: the % may be the effect or the level left. In kind it is functional.
The target of experiment [7] is Prostaglandin G/H synthase 1 (Homo sapiens, UniProt P23219). Put plainly: Inhibition of COX1 in human whole blood assessed as TXB2 production by enzyme immunoassay. In kind it is tissue-based.
Prostaglandin G/H synthase 1, sequence (P23219 whole entry): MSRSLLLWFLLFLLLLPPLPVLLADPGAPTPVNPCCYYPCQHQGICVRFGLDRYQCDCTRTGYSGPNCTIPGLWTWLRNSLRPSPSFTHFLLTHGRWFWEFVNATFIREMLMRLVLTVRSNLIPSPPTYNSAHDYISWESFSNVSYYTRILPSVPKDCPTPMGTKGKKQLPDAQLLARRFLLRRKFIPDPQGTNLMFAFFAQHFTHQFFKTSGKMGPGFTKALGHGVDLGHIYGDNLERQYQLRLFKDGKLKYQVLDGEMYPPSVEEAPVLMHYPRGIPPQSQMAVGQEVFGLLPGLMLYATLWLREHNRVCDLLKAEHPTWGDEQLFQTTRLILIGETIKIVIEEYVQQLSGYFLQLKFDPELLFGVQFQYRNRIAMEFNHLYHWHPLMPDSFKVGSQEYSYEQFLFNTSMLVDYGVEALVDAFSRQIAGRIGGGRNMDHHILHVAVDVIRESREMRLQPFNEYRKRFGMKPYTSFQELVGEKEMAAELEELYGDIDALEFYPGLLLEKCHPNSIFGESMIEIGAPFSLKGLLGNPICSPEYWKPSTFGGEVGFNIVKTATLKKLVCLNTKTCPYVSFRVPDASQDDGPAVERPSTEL
Experiment [8] deals with T1, Prostaglandin G/H synthase 2 (Homo sapiens, UniProt P35354).
T1 sequence (P35354 whole entry): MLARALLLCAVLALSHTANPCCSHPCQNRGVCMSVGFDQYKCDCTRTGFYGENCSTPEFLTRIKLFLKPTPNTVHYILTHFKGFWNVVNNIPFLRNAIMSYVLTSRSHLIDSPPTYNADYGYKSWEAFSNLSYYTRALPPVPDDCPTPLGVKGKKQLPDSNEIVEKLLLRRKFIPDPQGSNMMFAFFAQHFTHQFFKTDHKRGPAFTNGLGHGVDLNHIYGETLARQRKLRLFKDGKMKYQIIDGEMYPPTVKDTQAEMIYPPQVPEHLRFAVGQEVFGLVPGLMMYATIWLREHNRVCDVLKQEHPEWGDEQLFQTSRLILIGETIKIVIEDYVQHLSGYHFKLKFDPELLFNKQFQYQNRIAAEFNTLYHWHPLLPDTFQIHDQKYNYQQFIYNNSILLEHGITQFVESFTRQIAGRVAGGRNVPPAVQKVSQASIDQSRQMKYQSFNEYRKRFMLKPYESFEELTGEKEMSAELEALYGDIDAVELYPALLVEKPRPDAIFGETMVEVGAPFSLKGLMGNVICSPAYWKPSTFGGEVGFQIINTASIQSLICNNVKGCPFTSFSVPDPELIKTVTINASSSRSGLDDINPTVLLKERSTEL
Put plainly: Inhibition of COX2 in LPS-stimulated human whole blood assessed as TXB2 production by enzyme immunoassay. The experiment is classed as tissue-based.

Regarding `O=C(N/N=C/c1cccs1)c1ccc2c(c1)OCO2`, the Activity in the experiment with Rattus norvegicus [1] turned out to be 29.7%.

As for `CS(=O)(=O)Nc1cc2c(cc1C(=O)N/N=C/c1cccs1)OCO2`, the Activity with Rattus norvegicus [1] amounted to 36%.

Regarding `CS(=O)(=O)Nc1ccc([N+](=O)[O-])cc1Oc1ccccc1` [NIMESULIDE], the results for the Activity with Rattus norvegicus [1] and with Mus musculus [2] were 57.5% and 58.5%, respectively.

Regarding `CS(=O)(=O)Nc1cc2c(cc1C(=O)N/N=C/c1ccccc1)OCO2`, the figures for the Activity in the experiment with Rattus norvegicus [1], in the experiment with Mus musculus [6] and with Mus musculus [2] were 59.6%, 70% and 48.7%, respectively. In the experiment with Rattus norvegicus [3], the ED50 came to 97.8 µmol/kg. For the same compound, the outcome with Rattus norvegicus [4] and with Rattus norvegicus [5] was Active. Besides, the values for the concentration for half-maximal inhibition (IC50) in experiment [7] and in experiment [8] were 4.1 µM and 10.2 µM, respectively.

Turning to `CS(=O)(=O)Nc1cc2c(cc1C(=O)N/N=C/c1ccco1)OCO2`, in the experiment with Rattus norvegicus [1], the Activity came out at 37.9%.

As a reminder, the ED50 is the midpoint of the dose-response relation. As a reminder, the IC50 is the concentration needed to halve the response being measured.
